This note sets out measurements from ChEMBL document CHEMBL4321860, “Disrupting the Conserved Salt Bridge in the Trimerization of Influenza A Nucleoprotein” (J Med Chem, 2020).

The source made the active and inactive calls. The calls are words filed in the database; no cut-off is given here.

Data set [1] can be described thus: Inhibition of nucleoprotein trimerization in recombinant Influenza A virus A/WSN/1933 (H1N1) infected in MDCK cells assessed as reduction in reduction in E339(carboxyl group)-R416(guanidino group) interaction by measuring virus-induced cytopathic effect after 48 hrs by CellTiter 96 AQueous non-radioactive cell proliferation assay. The class given is cell-based. In short, it runs like this: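 CPE protection assay. Virus at 100 TCID₅₀ is mixed 1:1 with compound at varied concentrations and added to MDCK cells (1 × 10⁵ cells/mL). After 48 h at 37 °C/5% CO₂, CPE is read with CellTiter 96 AQueous reagent. EC₅₀, the concentration giving 50% protection from CPE, is obtained by fitting percent CPE against concentration.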

Data set [2] is described as follows: Cytotoxicity against dog MDCK cells after 48 hrs by CellTiter 96 AQueous non-radioactive cell proliferation assay. The format is cell-based, Canis lupus familiaris. In short, it runs like this:
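MDCK cells, grown in DMEM with 10% FBS and penicillin−streptomycin at 37 °C/5% CO₂, seeded at 1 × 10⁵ cells/mL and exposed to varied compound concentrations without virus. Incubated 48 h at 37 °C under 5% CO₂, then read with CellTiter 96 AQueous (MTS) reagent. CC₅₀ is the 50% cytotoxic concentration from the curve fit.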

For data set [3], the system named is Influenza A virus. Briefly: Antiviral activity against Influenza A virus A/WSN/1933 (H1N1) infected in BALB/c mouse assessed as animal survival rate at 20 mg/kg/day, ip administered for 5 days and measured after 14 days relative to control. The format is functional. In short, it runs like this: (§1)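 Female BALB/c mice (18−20 g), quarantined 48−72 h, anesthetized i.p. (zoletil or ketamine/xylazine). Drug in PBS with 40% PEG 400 given i.p. twice daily for 5 days. Intranasal virus challenge (25 μL, 2X mouse LD₅₀) 4 h after first dose. Vehicle-only controls on the same schedule; 10 mice/group. Survival and body weight recorded daily for 14 days.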

Data set [4] can be described thus: Aqueous solubility of compound. The class given is physicochemical. To be noted: buffer.
Data set [5] has as its system Influenza A virus. The data set is described as follows: Antiviral activity against Influenza A virus A/WSN/1933 (H1N1) infected in BALB/c mouse assessed as increase in animal body weight at 20 mg/kg/day, ip administered for 5 days and measured after 10 days post infection. The format is functional, organism-based. The method, boiled down:
as §1

One may read the EC50 as the concentration that produces a half-maximal response. As usually defined, the CC50 is the concentration giving 50% cytotoxicity. `CC(C)OCCCNC(=O)c1csc(Nc2cc(Cl)c(Cl)c(Cl)c2)n1`: in data set [1], the EC50 was 0.6 µM. In data set [2], the cytotoxic concentration (CC50) at 48 h was greater than 100 µM.
On the same counts, the results for `Cc1cc(Nc2nc(C(=O)NCCCOC(C)C)cs2)ccc1Cl` are 1.2 µM and greater than 100 µM.
Consider `CC(C)OCCCNC(=O)c1csc(Nc2cc(F)c(Cl)c(F)c2)n1.O=S(=O)(O)O.O=S(=O)(O)O`, for which, in the data set on Influenza A virus [3], the Activity turned out to be 30%.
For `CC(C)OCCCNC(=O)c1csc(Nc2ccc(Cl)c(F)c2)n1`, the EC50 in data set [1] was 0.5 µM. Moreover, in data set [2], the CC50 at 48 h is greater than 100 µM.
Taken in the same sequence, the figures for `CCOCCCNC(=O)c1csc(Nc2ccc(Cl)c(C)c2)n1` were 1 µM and 52 µM.
As for `Cc1cc(Nc2nc(C(=O)NCCCN3CCOCC3)cs2)ccc1Cl`, the EC50 in data set [1] was determined as 3.7 µM. Further, the CC50 at 48 h in data set [2] was found to be 47 µM.
On to `CCOCCCNC(=O)c1csc(Nc2ccc(Cl)c(Cl)c2)n1`, for which the EC50 in data set [1] was 0.2 µM. Also, the CC50 at 48 h in data set [2] is greater than 100 µM.
On the same counts, the results for `O=C(NCCCN1CCOCC1)c1csc(Nc2cc(Cl)c(Cl)c(Cl)c2)n1` are 1.5 µM and 41 µM.
For the molecule `CCOCCCNC(=O)c1csc(Nc2cc(F)c(Cl)c(F)c2)n1.CS(=O)(=O)O.CS(=O)(=O)O`, in the data set with Influenza A virus [3], the Activity is given as 70%.
With `CCOCCCNC(=O)c1csc(Nc2ccc(Cl)c(F)c2)n1`, in data set [1], the EC50 came to 0.6 µM. Moreover, in data set [2], the CC50 at 48 h was greater than 100 µM.
On the same counts, the results for `CC(C)OCCCNC(=O)c1csc(Nc2ccc(Cl)c(Cl)c2)n1` are 0.7 µM and 100 µM.
As to `CCOCCCNC(=O)c1csc(Nc2cc(Cl)c(Cl)c(Cl)c2)n1`, the EC50 in data set [1] is 0.4 µM. Further, the CC50 at 48 h in data set [2] is greater than 100 µM.
On the same counts, the results for `CCOCCCNC(=O)c1csc(Nc2ccc(Cl)cc2)n1` are 1.3 µM and greater than 100 µM.
On the same counts, the results for `Cc1cc(Nc2nc(C(=O)NCCCOC(C)C)cs2)cc(C)c1Cl` are 1.3 µM and greater than 100 µM.
On to `CC(C)OCCCNC(=O)c1csc(Nc2ccc(Cl)cc2)n1`, for which, in data set [1], the 50% effective concentration (EC50) was 1.2 µM. Also, the half-maximal cytotoxic concentration (CC50) at 48 h in data set [2] was greater than 100 µM.
With `CC(C)OCCCNC(=O)c1csc(Nc2cc(F)c(Cl)c(F)c2)n1` [listing 1 of 2 here], in data set [1], the EC50 amounted to 0.11 µM. Further, the CC50 at 48 h in data set [2] is greater than 100 µM. Moreover, the solubility entry in data set [4] is recorded as “Insoluble”.
Take `O=C(NCCCN1CCOCC1)c1csc(Nc2ccc(Cl)cc2)n1`: in data set [1], the EC50 came out at 3.1 µM. For the same molecule, the cytotoxic concentration (CC50) at 48 h in data set [2] was greater than 100 µM.
In the case of `CCOCCCNC(=O)c1csc(Nc2cc(C)c(Cl)c(C)c2)n1`, in data set [1], the EC50 was found to be 2.3 µM. The half-maximal cytotoxic concentration (CC50) at 48 h in data set [2] was greater than 100 µM.
With `CCOCCCNC(=O)c1csc(Nc2cc(F)c(Cl)c(F)c2)n1` [listing 1 of 2 here], in data set [1], the EC50 came out at 0.12 µM. In addition, the CC50 at 48 h in data set [2] was greater than 100 µM. Also, the solubility result in data set [4] is given as “Insoluble”.
As for `CCOCCCNC(=O)c1csc(Nc2cc(F)c(Cl)c(F)c2)n1` [listing 2 of 2 here], the outcome in the data set on Influenza A virus [5] was Active.
As for `O=C(NCCCN1CCOCC1)c1csc(Nc2ccc(Cl)c(Cl)c2)n1`, the EC50 in data set [1] came out at 2.7 µM. The CC50 at 48 h in data set [2] was determined as 35.6 µM.
Regarding `CC(C)OCCCNC(=O)c1csc(Nc2cc(F)c(Cl)c(F)c2)n1` [listing 2 of 2 here], in the data set with Influenza A virus [5], the outcome was Active.
On to `O=C(NCCCN1CCOCC1)c1csc(Nc2cc(F)c(Cl)c(F)c2)n1`, for which the EC50 in data set [1] came out at 0.8 µM. Moreover, the CC50 at 48 h in data set [2] was determined as 52 µM.
Taken in the same sequence, the figures for `Cc1cc(Nc2nc(C(=O)NCCCN3CCOCC3)cs2)cc(C)c1Cl` were 3.1 µM and 45.7 µM.
On the same counts, the results for `O=C(NCCCN1CCOCC1)c1csc(Nc2ccc(Cl)c(F)c2)n1` are 3.2 µM and 45 µM.
